Measured values as given in ChEMBL document CHEMBL1156597, “Structure-activity relationship of kahalalide F synthetic analogues” (J Med Chem, 2008).

Columns and labels:
DU-145 = assay: Cytotoxicity against human DU145 cells after 48 hrs by SRB assay; type: functional, cell-based; conditions: Homo sapiens, DU-145, 48 h; for GI50: read-out: GI50; for CC50: read-out: LC50 (the source's name)
Procedure, shortened: (§1)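 Cells grown in RPMI 1640 with 10% FBS and penicillin/streptomycin at 37 °C and 5% CO₂, trypsinized, then seeded at 5 × 10³/well. After 18 h drug-free attachment, samples in DMSO/EtOH/PBS (0.5:0.5:99) were added for 48 h continuous exposure. Cells were fixed with cold TCA (1 h, 4 °C) and stained with SRB (10 min). Tris-solubilized stain read at 490 nm. Triplicate wells, mean ± SD; GI₅₀ derived.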

[1] = Cytotoxicity against human IGROV cells after 48 hrs by SRB assay; type: functional; conditions: read-out: LC50 (the source's name); procedure, shortened: as §1
[2] = Cytotoxicity against human IGROV-ET cells after 48 hrs by SRB assay; type: functional; conditions: for CC50: read-out: LC50 (the source's name); procedure, shortened: as §1
SK-MEL-28 = assay: Cytotoxicity against human SK-MEL-28 cells after 48 hrs by SRB assay; type: functional, cell-based; conditions: Homo sapiens, SK-MEL-28, 48 h; for CC50: read-out: LC50 (the source's name); for GI50: read-out: GI50; procedure, shortened: as §1
A549 = assay: Cytotoxicity against human A549 cells after 48 hrs by SRB assay; type: functional, cell-based; conditions: Homo sapiens, A549, 48 h; procedure, shortened: as §1
K562 = assay: Cytotoxicity against human K562 cells after 48 hrs by SRB assay; type: functional; conditions: K562, 48 h, read-out: LC50 (the source's name); procedure, shortened: as §1
PANC-1 = assay: Cytotoxicity against human PANC1 cells after 48 hrs by SRB assay; type: functional; conditions: PANC-1, 48 h; for CC50: read-out: LC50 (the source's name); procedure, shortened: as §1
HT-29 = assay: Cytotoxicity against human HT29 cells after 48 hrs by SRB assay; type: functional, cell-based; conditions: Homo sapiens, HT-29, 48 h; for CC50: read-out: LC50 (the source's name); procedure, shortened: as §1
LoVo [3] = assay: Cytotoxicity against human LoVo cells after 48 hrs by SRB assay; type: functional; conditions: for CC50: read-out: LC50 (the source's name)
LoVo [4] = assay: Cytotoxicity against human doxorubicin resistant LoVo cells after 48 hrs by SRB assay; type: functional; conditions: for CC50: read-out: LC50 (the source's name); procedure, shortened: as §1
HeLa = assay: Cytotoxicity against human HeLa cells after 48 hrs by SRB assay; type: functional; conditions: for CC50: read-out: LC50 (the source's name); procedure, shortened: as §1
[5] = Cytotoxicity against human HeLa-APL cells after 48 hrs by SRB assay; type: functional; procedure, shortened: as §1

C/C=C1\NC(=O)[C@H](Cc2ccccc2)NC(=O)[C@@H](C(C)C)NC(=O)[C@@H]([C@H](C)CC)NC(=O)[C@H](N)[C@H](C)OC(=O)[C@H](C(C)C)NC1=O
TGI (DU-145): 6000 nM
GI50 (DU-145): 5100 nM
CC50 (DU-145): 3310 nM
CC50 [1]: 2710 nM
TGI [2]: 5580 nM
GI50 ([2]; read-out: GI50): 4400 nM
CC50 [2]: 2280 nM
CC50 (SK-MEL-28): 3870 nM
LC50 (A549): 3580 nM
CC50 (K562): 8320 nM
GI50 (PANC-1): 4350 nM
TGI (PANC-1): 9720 nM
CC50 (PANC-1): 5520 nM
CC50 (HT-29): 10300 nM
GI50 (LoVo [3]): 14900 nM
TGI (LoVo [3]): 16900 nM
CC50 (LoVo [3]): 9830 nM
CC50 (LoVo [4]): 9860 nM
GI50 (HeLa): 740 nM
TGI (HeLa): 5420 nM
CC50 (HeLa): 3130 nM
LC50 (concentration giving 50% net cell kill) [5]: 3580 nM

CC[C@@H](C)[C@@H](NC(=O)[C@H](CCCN)NC(=O)[C@H]1CCCN1C(=O)[C@H](NC(=O)[C@@H](NC(=O)[C@@H](NC(=O)[C@H](NC(=O)CCCC(C)C)C(C)C)[C@@H](C)O)C(C)C)C(C)C)C(=O)N[C@H]1C(=O)N[C@H]([C@H](C)CC)C(=O)N[C@H](C(C)C)C(=O)N[C@@H](Cc2ccccc2)C(=O)N[C@H](CC)C(=O)N[C@@H](C(C)C)C(=O)O[C@H]1C
TGI (DU-145): 3040 nM
GI50 (DU-145): 3260 nM
CC50 (DU-145): 1700 nM
CC50 [1]: 963 nM
CC50 [2]: 748 nM
TGI (SK-MEL-28): 3360 nM
GI50 (SK-MEL-28): 3100 nM
CC50 (SK-MEL-28): 1980 nM
LC50 (A549): 1830 nM
TGI (A549): 3020 nM
GI50 (A549; read-out: GI50): 3230 nM
CC50 (K562): 2730 nM
GI50 (PANC-1): 4090 nM
TGI (PANC-1): 4980 nM
CC50 (PANC-1): 2830 nM
GI50 (HT-29): 3660 nM
TGI (HT-29): 3410 nM
CC50 (HT-29): 3210 nM
GI50 (LoVo [3]): 2630 nM
TGI (LoVo [3]): 2740 nM
CC50 (LoVo [3]): 2830 nM
GI50 (LoVo [4]): 1760 nM
TGI (LoVo [4]): 2000 nM
CC50 (LoVo [4]): 2280 nM
CC50 (HeLa): 1600 nM
LC50 (concentration giving 50% net cell kill) [5]: 1840 nM

C/C=C1\NC(=O)[C@H](Cc2ccccc2)NC(=O)[C@@H](C(C)C)NC(=O)[C@@H]([C@H](C)CC)NC(=O)[C@H](NC(=O)[C@H](NC(=O)[C@H](CCCN)NC(=O)[C@H]2CCCN2C(=O)[C@H](NC(=O)[C@@H](NC(=O)[C@@H](NC(=O)[C@@H](C)NC(=O)CCCC(C)C)[C@@H](C)O)C(C)C)C(C)C)[C@H](C)CC)[C@H](C)OC(=O)[C@H](C(C)C)NC1=O
TGI (DU-145): 1480 nM
GI50 (DU-145): 1810 nM
CC50 (DU-145): 1200 nM
CC50 [1]: 828 nM
CC50 [2]: 714 nM
TGI (SK-MEL-28): 1700 nM
GI50 (SK-MEL-28): 1990 nM
CC50 (SK-MEL-28): 1470 nM
LC50 (A549): 1400 nM
TGI (A549): 1430 nM
GI50 (A549; read-out: GI50): 1460 nM
CC50 (K562): 3310 nM
GI50 (PANC-1): 1660 nM
TGI (PANC-1): 1900 nM
CC50 (PANC-1): 2180 nM
GI50 (HT-29): 3030 nM
TGI (HT-29): 3180 nM
CC50 (HT-29): 3340 nM
GI50 (LoVo [3]): 1980 nM
TGI (LoVo [3]): 2260 nM
CC50 (LoVo [3]): 2220 nM
GI50 (LoVo [4]): 800 nM
TGI (LoVo [4]): 1270 nM
CC50 (LoVo [4]): 1850 nM
GI50 (HeLa): 1030 nM
TGI (HeLa): 998 nM
CC50 (HeLa): 963 nM
GI50 [5]: 1680 nM
LC50 (concentration giving 50% net cell kill) [5]: 1180 nM
TGI [5]: 1420 nM

C/C=C1\NC(=O)[C@H](Cc2ccccc2)NC(=O)[C@@H](C(C)C)NC(=O)[C@@H]([C@H](C)CC)NC(=O)[C@H](NC(=O)[C@H](NC(=O)[C@H](CCCN)NC(=O)[C@H]2CCCN2C(=O)[C@H](NC(=O)[C@@H](NC(=O)[C@@H](NC(=O)[C@@H](CCC(=O)O)NC(=O)CCCC(C)C)[C@@H](C)O)C(C)C)C(C)C)[C@H](C)CC)[C@H](C)OC(=O)[C@H](C(C)C)NC1=O
TGI (DU-145): 3010 nM
GI50 (DU-145): 2840 nM
CC50 (DU-145): 1660 nM
CC50 [1]: 844 nM
GI50 [2]: 969 nM
GI50 ([2]; read-out: GI50): 1310 nM
CC50 [2]: 705 nM
TGI (SK-MEL-28): 3750 nM
GI50 (SK-MEL-28): 3730 nM
CC50 (SK-MEL-28): 1950 nM
LC50 (A549): 1800 nM
TGI (A549): 2960 nM
GI50 (A549; read-out: GI50): 3250 nM
CC50 (K562): 3040 nM
GI50 (PANC-1): 5310 nM
TGI (PANC-1): 4880 nM
CC50 (PANC-1): 2770 nM
GI50 (HT-29): 2910 nM
TGI (HT-29): 2960 nM
CC50 (HT-29): 3010 nM
GI50 (LoVo [3]): 1950 nM
TGI (LoVo [3]): 2200 nM
CC50 (LoVo [3]): 2490 nM
GI50 (LoVo [4]): 2030 nM
TGI (LoVo [4]): 2220 nM
CC50 (LoVo [4]): 2430 nM
GI50 (HeLa): 2940 nM
TGI (HeLa): 2720 nM
CC50 (HeLa): 1570 nM
GI50 [5]: 2910 nM
LC50 (concentration giving 50% net cell kill) [5]: 1800 nM
TGI [5]: 3570 nM

C/C=C1\NC(=O)[C@H](Cc2ccccc2)NC(=O)[C@@H](C(C)C)NC(=O)[C@@H]([C@H](C)CC)NC(=O)[C@H](NC(=O)[C@H](NC(=O)[C@H](CCCN)NC(=O)[C@H]2CCCN2C(=O)[C@H](NC(=O)[C@@H](NC(=O)[C@@H](NC(=O)[C@@H](CCC(N)=O)NC(=O)CCCC(C)C)[C@@H](C)O)C(C)C)C(C)C)[C@H](C)CC)[C@H](C)OC(=O)[C@H](C(C)C)NC1=O
TGI (DU-145): 1390 nM
GI50 (DU-145): 1460 nM
CC50 (DU-145): 1320 nM
CC50 [1]: 743 nM
GI50 [2]: 947 nM
GI50 ([2]; read-out: GI50): 1330 nM
CC50 [2]: 653 nM
TGI (SK-MEL-28): 1280 nM
GI50 (SK-MEL-28): 1340 nM
CC50 (SK-MEL-28): 1230 nM
GI50 (A549): 350 nM
LC50 (A549): 664 nM
GI50 (A549; read-out: GI50): 234 nM
CC50 (K562): 2790 nM
GI50 (PANC-1): 168 nM
TGI (PANC-1): 222 nM
CC50 (PANC-1): 361 nM
GI50 (HT-29): 2300 nM
TGI (HT-29): 2560 nM
CC50 (HT-29): 2870 nM
GI50 (LoVo [3]): 1460 nM
TGI (LoVo [3]): 1800 nM
CC50 (LoVo [3]): 2220 nM
GI50 (LoVo [4]): 610 nM
TGI (LoVo [4]): 1080 nM
CC50 (LoVo [4]): 1670 nM
GI50 (HeLa): 452 nM
TGI (HeLa): 649 nM
CC50 (HeLa): 915 nM
GI50 [5]: 2420 nM
LC50 (concentration giving 50% net cell kill) [5]: 1800 nM
TGI [5]: 3200 nM
